Screening results (PubChem)
Rows were chosen to be rich in hits. Some 2.3% of all compounds tested hit in one or more screens of this group.
TRPC4 block – inhibitors of mouse TRPC4 channel, primary screen, Fluo4 calcium, HEK293 TRPC4beta/mu-opioid cells; Short transient receptor potential channel 4 (Mus musculus), Q9QUQ5; DAMGO-evoked Fluo4 calcium flux; active compounds read low; B-score at 10 µM; hit rate 0.39% among 300,000; AID 2247, 2010;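 active = B-score over 3 SD under the library average, no early fluorescence shift, positive overall ratio signal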
Target sequence (Q9QUQ5 whole entry, looked up): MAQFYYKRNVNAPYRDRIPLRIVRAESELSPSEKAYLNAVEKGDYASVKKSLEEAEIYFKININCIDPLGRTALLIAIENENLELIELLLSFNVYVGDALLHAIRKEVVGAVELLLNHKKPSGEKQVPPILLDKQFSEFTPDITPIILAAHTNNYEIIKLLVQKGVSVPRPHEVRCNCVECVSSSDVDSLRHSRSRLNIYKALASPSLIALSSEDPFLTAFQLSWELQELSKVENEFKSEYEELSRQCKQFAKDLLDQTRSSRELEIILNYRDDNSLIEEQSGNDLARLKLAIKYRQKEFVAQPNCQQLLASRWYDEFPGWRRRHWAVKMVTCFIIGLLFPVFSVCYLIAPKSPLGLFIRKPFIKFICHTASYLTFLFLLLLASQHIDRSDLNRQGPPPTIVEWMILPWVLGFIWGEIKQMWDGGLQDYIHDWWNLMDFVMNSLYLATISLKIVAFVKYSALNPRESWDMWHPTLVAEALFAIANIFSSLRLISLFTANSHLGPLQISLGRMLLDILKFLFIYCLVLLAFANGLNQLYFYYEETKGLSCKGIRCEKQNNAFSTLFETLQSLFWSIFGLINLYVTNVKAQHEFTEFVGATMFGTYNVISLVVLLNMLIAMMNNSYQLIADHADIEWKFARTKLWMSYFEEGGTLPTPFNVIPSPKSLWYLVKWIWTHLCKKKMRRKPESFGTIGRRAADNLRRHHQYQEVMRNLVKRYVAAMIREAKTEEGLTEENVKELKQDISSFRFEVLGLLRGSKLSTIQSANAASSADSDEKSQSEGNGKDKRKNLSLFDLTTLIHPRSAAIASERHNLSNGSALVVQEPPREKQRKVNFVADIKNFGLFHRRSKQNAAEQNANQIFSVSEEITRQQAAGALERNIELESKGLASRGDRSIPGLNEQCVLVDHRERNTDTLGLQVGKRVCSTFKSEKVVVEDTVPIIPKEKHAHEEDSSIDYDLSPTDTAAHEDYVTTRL
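Material: HEK293 cells with stable TRPC4beta plus mu-opioid receptor expression / Probe or stimulus: DAMGO in two steps, submaximal then maximal / Compound: single concentration per test compound / Technique: kinetic Fluo4 fluorescence imaging of calcium influx / Read-out: per-well B score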
TRPC4 agonist – activators of mouse TRPC4 channel, primary screen, Fluo4 calcium, HEK293 TRPC4beta/mu-opioid cells | Short transient receptor potential channel 4 (Mus musculus), Q9QUQ5 | hit rate 0.49% among 310,000 | Fluo4 calcium fluorescence; active compounds read high | B-score at 10 µM;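 active = B-score above 5 SD of library B-scores, and initial fluorescence ratio not above library mean plus 5 SD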;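 note: positive B-score marks a calcium rise read as TRPC4 activation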
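Technique: kinetic Fluo4 calcium fluorescence; Test system: TRPC4beta and mu-opioid receptor HEK293 stable cells; Measure: B-scored integrated calcium fluorescence ratio; Benchmarks: low control buffer alone, high control maximal DAMGO; Schedule: 45 min room-temperature Fluo4 loading, 110 s read.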
TRPC4 PAM – positive allosteric modulators of TRPC4, primary screen, cell-based, mouse TRPC4beta, HEK293 mu-opioid, Fluo-4 calcium | Short transient receptor potential channel 4 (Mus musculus), Q9QUQ5 | DAMGO EC20, Fluo-4 Ca2+ flux; active compounds read high | B-score at 10 µM | hit rate 0.42% among 310,000;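 active = B-score of calcium response area above 5 SD of library B-scores, with initial fluorescence ratio within 5 SD of library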;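 note: B-score of integrated fluorescence ratio over time as area under calcium response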
TRPC6 activator – mouse TRPC6 channel activators, primary screen, cell-based, HEK293, membrane potential dye. HEK293-TRPC6 membrane potential dye fluorescence; active compounds read high. B-score at 10 µM. hit rate 0.13% among 310,000;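 active = B-score of the integrated fluorescence ratio above library mean plus 3 SD, and starting fluorescence ratio within library mean plus 5 SD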;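 note: higher score means more depolarization so channel activation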
TRPC6 inhibitor – mouse TRPC6 channel inhibitors, primary screen, cell-based, HEK293, membrane potential dye | Short transient receptor potential channel 6 (Mus musculus), Q61143 | ACh-evoked depolarization; active compounds read low | B-score at 10 µM | hit rate 1.1% among 310,000 | AID 2553, 2010;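 active = B-score under library mean minus 3 SD, initial fluorescence not abnormally high, positive integrated signal ratio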;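 note: B-score derived from integrated fluorescence ratio over the kinetic read; more negative B-score means stronger inhibition of depolarization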
Numbers without * were called inactive; i = inactive.

SMILES | TRPC4 block | TRPC4 agonist | TRPC4 PAM | TRPC6 activator | TRPC6 inhibitor
Cc1ccc(C2=NN(S(=O)(=O)c3ccccc3)C(c3ccccc3O)C2)cc1 (stereo not given) | i | i | 13* | i | i
NC(N)=NC(=O)Cc1c(Cl)cccc1Cl | i | 46* | i | i | i
Cc1ccc(OCC(=O)NNC(=S)NC(=O)C2CCCCC2)c(C)c1 | i | 54* | i | i | i
Cc1ccc(/C=C2\C(=N)N3N=C(CC(=O)N4CCCCC4)SC3=NC2=O)cc1 | i | i | i | i | i
C=CCN(CC(O)c1cccc([N+](=O)[O-])c1)C(C)CCc1ccccc1 (stereo not given) | -5* | i | i | i | i
Cc1cccc2c1c(N=NC(N)=S)c(O)n2C1OC(CO)C(O)C(O)C1O (stereo not given) | i | i | i | i | i
C=CCN1C(=O)/C(=C/C=C2/N(CC)c3ccc(S(=O)(=O)N(C)C)cc3N2CC)SC1=S | i | 64* | 10* | i | i
COc1ccc(C2NCCc3c2[nH]c2ccccc32)cc1CN1CCc2cc(OC)c(OC)cc2C1C (stereo not given) | -8* | 47* | i | i | i
O=c1oc2ccc(Cl)cc2cc1-c1ccccc1 | i | i | i | i | i
Fc1cccc(Cl)c1C1Nc2cccc3cccc(c23)N1 | i | i | i | i | i
CNc1nc(-c2ccccc2)cc(C)c1S(C)(=O)=O | i | i | i | i | i
CC1(c2ccccc2)NC(=O)N(CC(=O)Nc2ccccc2N2CCCC2)C1=O (stereo not given) | i | i | i | i | i
C=CCc1cc(Cl)ccc1OCCCNCCO | i | i | 14* | i | i
Cc1cc(C)n(S(=O)(=O)c2ccc(C(C)(C)C)cc2)n1 | i | i | i | i | -6.6*
CN1CCN(c2ccc(NC(=O)c3ccc(-c4ccc(Br)cc4)o3)cc2)CC1 | -7* | 48* | i | i | i
COc1ccccc1/C=C/CN1CCC(n2nccc2NC(=O)CCc2ccccc2)CC1 | i | i | i | i | i
O=C(CN1CCN(S(=O)(=O)c2ccc(Br)cc2)CC1)N/N=C/c1ccncc1 | i | i | 15* | i | i
CCOc1ccccc1-n1c(SCC(=O)N2CCOCC2)nc2ccccc2c1=O | i | i | i | i | i
COC(=O)c1cccc(Oc2nc3c(c(=O)n(C)c(=O)n3C)n2Cc2ccc(C)cc2)c1 | -6* | i | i | i | i
CN(CC(=O)NCc1ccc(F)cc1)CC(=O)Nc1ccc(Cl)c(C(F)(F)F)c1 | i | i | i | i | i
CC(NS(=O)(=O)OCC(Cl)(Cl)Cl)c1ccc(Br)cc1 (stereo not given) | i | i | 15* | i | i
COc1ccccc1C(=O)NCC(=O)NCCc1ccc(Cl)cc1 | i | i | i | i | i
COC(=O)c1ccc(C(=O)N2CCCC(N3CCN(c4ccc(F)cc4)CC3)C2)nc1 (stereo not given) | i | i | i | i | i
C#Cc1ccc(CN2CCN(CCc3ccccc3)C(CCO)C2)cc1 (stereo not given) | i | 43* | i | i | i
CN1CCN(CC#CCn2c3ccccc3c3ccccc32)CC1 | i | i | 16* | i | i
SMILES | TRPC4 block | TRPC4 agonist | TRPC4 PAM | TRPC6 activator | TRPC6 inhibitor
COc1ccc(CNc2nc(-c3cccnc3)nn2C(=O)C(C)C)cc1 | -5* | i | i | i | i
Cc1ccsc1C(=O)OCC(=O)NCCNC(=O)COC(=O)c1sccc1C | -7* | i | i | i | i
CC1(C)CC(=O)c2cnc(NC3CC3)nc2C1 | i | i | i | i | i
Cc1nn(C)cc1/C=C/C(=O)c1ccc(O)cc1 | i | i | i | i | i
O=C(NCc1ccncc1)C12CC3CC(CC(Cl)(C3)C1)C2 | i | i | i | i | i
CN1CCN(S(=O)(=O)c2ccc(Oc3cccc(C(F)(F)F)c3)nc2)CC1 | i | i | i | i | i
O=C(Nc1ccc(Br)cc1Cl)c1ccc2c(=O)n3c(nc2c1)CCC3 | i | i | i | i | i
O=C1c2ccccc2C2(c3cc(C(F)(F)F)cc(C(F)(F)F)c3)NCCN12 (stereo not given) | -6* | i | i | i | i
CC12CCC(c3c(C(=O)N4CCOCC4)nn(-c4ccccc4)c31)C2(C)C (stereo not given) | i | i | 10* | i | i
Cc1cc(-c2ccc(C)c(S(=O)(=O)N3CCN(c4ccccn4)CC3)c2)on1 | i | i | 40* | i | i
COC(=O)CSc1nc2ccccn2c(=O)c1C=O | -6* | i | i | i | i
O=C(NCCS(=O)(=O)N1CCN(c2ccc(F)cc2)CC1)C12CC3CC(CC(C3)C1)C2 | i | i | i | i | i
CCOc1ccc(-c2nc(S(=O)(=O)c3ccccc3)c(N3CCC(C(N)=O)CC3)o2)cc1 | i | i | i | i | i
Cc1ccccc1-c1nc(CS(=O)CC(=O)NC2CCCCC2)c(C)o1 (stereo not given) | i | i | i | i | i
CCOC(=O)CSc1nc2c(sc(=S)n2Cc2ccco2)c(=O)n1-c1ccccc1 | -6* | i | i | i | i
CCOc1ccc(NC(=O)C(CC(=O)O)Cc2ccccc2)cc1 (stereo not given) | i | i | i | i | i
COc1ccc(C(Nc2ccccn2)c2c(NC(=O)c3ccco3)sc(C)c2C)cc1OC (stereo not given) | -6* | i | i | i | i
Cc1ccc2nc3c(cc(C(=O)NCc4ccco4)c(=N)n3C3CCCC3)c(=O)n2c1 | i | i | i | i | i
Cc1cc(Br)cc2c(C(=O)NCC3CCCO3)cc(-c3cccs3)nc12 (stereo not given) | i | i | i | i | i
CCN(CC)S(=O)(=O)c1ccc(N2CCCC2)c(NC(=O)CC(C)(C)C)c1 | i | i | i | i | i
CCCN1CCN(CC(O)COC(c2ccc(OC)cc2)c2ccc(OC)cc2)CC1 (stereo not given) | i | i | i | i | i
CCOc1ccc(C(=O)NCC(=O)N2CCC3CCCCC3C2)cc1OCC (stereo not given) | i | i | i | i | i
